Assays:
[1] = system: A549 lung carcinoma cells; experiment: Cytotoxicity assay; type: cell-based; settings: Homo sapiens, A549, 72 h, read-out: IC50 on cell viability
Method in brief: (§1)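 Cells maintained on uncoated flasks in RPMI 1640 with 10% FBS and 1% penicillin/streptomycin; mycoplasma-checked. Seeded at 3,000 cells/well, allowed ≥3 h adherence (37 °C, 5% CO2), then treated 72 h with graded test compound concentrations. CCK-8 or MTT colorimetric viability, expressed against vehicle-treated cultures. Triplicate wells, at least three independent runs. Apparent IC50 (concentration giving 50% viability) read from mean dose-response curves.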

[2] = system: FSAII fibrosarcoma cells; experiment: Cytotoxicity assay; type: cell-based, murine; settings: Mus musculus, 72 h, read-out: IC50 on cell viability
Method in brief: as §1

[3] = system: SCK mammary carcinoma cells; experiment: Cytotoxicity assay; type: cell-based, murine; settings: Mus musculus, 72 h, read-out: IC50 on cell viability
Method in brief: as §1

[4] = General toxicity; type: in vivo; settings: 10 mg/kg IP BID, comparison study (Fig. 4b)
[5] = system: MA148 ovarian carcinoma cells; experiment: Cytotoxicity assay; type: cell-based; settings: Homo sapiens, Ovarian carcinoma cell, 72 h, read-out: IC50 on cell viability
Method in brief: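 3,000 cells/well, left to adhere at least 3 h at 37 °C in 5% CO2, then exposed to various test compound concentrations for 72 h. Viability read colorimetrically (CCK-8 or MTT) as percentage of vehicle-only cultures. Each experiment in triplicate, repeated ≥3 times. Apparent IC50 (concentration for 50% viability) derived from averaged dose-response curves.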

[6] = system: 2H11 endothelial cells; experiment: Cytotoxicity assay; type: cell-based, murine; settings: Mus musculus, Endothelial cell, 72 h, read-out: IC50 on cell viability
Method in brief: as §1

[7] = system: HUVEC; experiment: Cytotoxicity assay; type: cell-based; settings: Homo sapiens, 72 h, read-out: IC50 on cell viability
Method in brief: (§2)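 Cells grown in 0.2% gelatin-coated flasks in RPMI 1640 with 20% human serum, 2 mM glutamine, penicillin/streptomycin. Seeded at 3,000 cells/well and allowed to adhere ≥3 h (37 °C, 5% CO2), then exposed to a range of test compound concentrations for 72 h. Viability measured by CCK-8 or MTT, relative to vehicle-only cultures. Triplicate wells, ≥3 independent experiments. Apparent IC50 (concentration giving 50% viability) taken from mean dose-response curves.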

[8] = system: B16F10 melanoma cells; experiment: Cytotoxicity assay; type: cell-based, murine; settings: Mus musculus, B16-F10, 72 h, read-out: IC50 on cell viability
Method in brief: as §1

[9] = system: Fibroblasts; experiment: Cytotoxicity assay; type: cell-based; settings: Fibroblast, 72 h, read-out: IC50 on cell viability
Method in brief: as §2

CN(C)CCNC(=O)COc1c2cccc1Cc1cccc(c1OCC(=O)NCCN(C)C)Cc1cccc(c1OCC(=O)NCCN(C)C)Cc1cccc(c1OCC(=O)NCCN(C)C)C2 [PTX008]
IC50 [1]: 2 µM
IC50 [2]: > 20 µM
IC50 [3]: 100 µM
body weights of mice during treatment [4]: remained constant
IC50 [5]: 0.5 µM
IC50 [6]: > 100 µM
IC50 [7]: 3 µM
IC50 [8]: 80 µM
IC50 [9]: 35 µM

Source: paper PMC4242102 (Investigational new drugs, 2013)
